Measurements gathered from unrelated publications.
Lines come from different studies, so protocols differ.
Read-out: DPPH scavenging

For Clc1ccc2[nH]c(-c3cccc(OCc4ccccc4)c3)nc2c1, the IC50 was 1820 nM (absorbance).
O=C(Cc1c[nH]c2ccccc12)Nc1ccc(F)cc1F has an IC50 of 1710 nM.
The IC50 of COc1cc(C=Cc2cc(-c3ccc(N(C)C)cc3)nc(O)n2)ccc1O is reported as 32.5 µg/mL.
For O=C1O[C@H]([C@@H](O)CO)C(O)=C1O, the IC50 was 4.8 µg/mL.
For O=C1O[C@H]([C@@H](O)CO)C(O)=C1O, the IC50 was 141000 nM (absorbance).
COc1cc(C(CC(=O)c2ccc([N+](=O)[O-])cc2)NCCc2ccc(O)c(O)c2)ccc1O (stereo not drawn) gave an IC50 of 14.6 µg/mL.
O=C(Cc1c[nH]c2ccccc12)Nc1ccc(Br)cc1 gave an IC50 of 1030 nM.
For COc1cc(C(CC(=O)c2ccc(Cl)cc2)NCCc2ccc(O)c(O)c2)ccc1O (stereo not drawn), the IC50 was 15.3 µg/mL.
The IC50 of CCCCOc1ccc(NC(=O)Cc2c[nH]c3ccccc23)cc1 is reported as 2420 nM.
The IC50 of Cc1cc2nc(-c3ccccc3OCc3ccccc3)[nH]c2cc1C is reported as 1800 nM (absorbance).
COc1cc(C(CC(=O)c2ccc(C)cc2)NCCc2ccc(O)c(O)c2)ccc1O (stereo not drawn) gave an IC50 of 21.1 µg/mL.
The IC50 of COc1ccc(-c2nc3cc(Cl)ccc3[nH]2)cc1OCc1ccccc1 is reported as 2760 nM (absorbance).
Cc1ccc(NC(=O)Cc2c[nH]c3ccccc23)c(C)c1 has an IC50 of 2670 nM.
COc1cc(C(CC(=O)c2ccc(Br)cc2)NCCc2ccc(O)c(O)c2)ccc1O (stereo not drawn) has an IC50 of 15.2 µg/mL.
O=C(OC[C@H]1O[C@@H](OC(=O)c2cc(O)c(O)c(O)c2)[C@H](OC(=O)c2cc(O)c(O)c(O)c2)[C@@H](OC(=O)c2cc(O)c(O)c(O)c2)[C@@H]1O)c1cc(O)c(O)c(O)c1 has an IC50 of 11900 nM (absorbance).
COc1ccc(-c2nc3cc([N+](=O)[O-])ccc3[nH]2)cc1OCc1ccccc1 has an IC50 of 2570 nM (absorbance).
With COC(=O)c1cc(O)c(O)c(O)c1 the IC50 was 35000 nM (absorbance).
Cc1ccc(Cl)cc1NC(=O)Cc1c[nH]c2ccccc12 has an IC50 of 1620 nM.
The IC50 of O=c1c(O[C@@H]2O[C@H](CO)[C@@H](O)[C@H](O)[C@H]2O)c(-c2ccc(O)c(O)c2)oc2cc(O)cc(O)c12 is reported as 90500 nM (absorbance).
For Cc1ccc(C)c(NC(=O)Cc2c[nH]c3ccccc23)c1, the IC50 was 1790 nM.
With Cc1c(C)c2c(c(C)c1O)CCC(C)(C(=O)O)O2 (stereo not drawn) the IC50 was 7.06 µg/mL (absorbance).
